Laboratory results published in ChEMBL document CHEMBL5653617, “Inhibition of BRD4 attenuates tumor cell self-renewal and suppresses stem cell signaling in MYC driven medulloblastoma” (Oncotarget, 2014).
Activity calls are given as the source filed them. No cut-off for these calls is given here.

Legend:
Daoy [1] = assay: Induction of senescence in human Daoy cells assessed as increase in p27 mRNA expression at 300 nM by RT-qPCR analysis; type: functional, cell-based
Summary of the method: (§1)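 Cells treated with 300 nM drug or DMSO. p16, p21 and p27 mRNA measured by TaqMan qPCR with ΔΔCt quantitation, in triplicate.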

D283 Med [2] = assay: Inhibition of colony formation in human D283 Med cells at 100 to 300 nM incubated for 8 to 11 days by NBT staining based methyl cellulose colony growth assay; type: functional, cell-based; details: dose 100-300 nM, time 8-11 day
Summary of the method: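 500 cells/well suspended in DMEM with methyl cellulose (1.3% final) containing 150 or 300 nM drug or DMSO, plated in triplicate. Colonies formed over 8–11 days, then stained with NBT (1 mg/ml) for 24 h at 37 °C. Colonies of ≥50 cells counted.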

D458 Med [3] = assay: Induction of cell cycle arrest in human D458 Med cells assessed as accumulation of cells at G1 phase at 300 nM incubated for 48 hrs by flow cytometry analysis (reference value: 35.85 +/- 1.37%); type: functional
D425 Med [4] = assay: Induction of cell cycle arrest in human D425 Med cells assessed as G2/M phase cells at 300 nM incubated for 48 hrs by flow cytometry analysis (reference value: 37 +/- 0.47%); type: functional
D458 Med [5] = assay: Induction of cell cycle arrest in human D458 Med cells assessed as S phase cells at 300 nM incubated for 48 hrs by flow cytometry analysis (reference value: 43.54 +/- 3.48%); type: functional
Daoy [6] = assay: Antiproliferative activity in human Daoy cells assessed as inhibition of cell growth measured upto 120 hrs by xCELLigence system; type: functional, cell-based; details: dose 0.1-1 µM
Summary of the method: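 Real-time impedance growth monitoring (xCELLigence, E-Plate 96). 1000 cells/well plated, DMSO or drug at varying concentrations added 24 h later, growth recorded continuously over time.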

[7] = biological target: Bromodomain-containing protein 4 (Homo sapiens) (UniProt O60885); details: D425 Med, dose 300.0 nM
Daoy [8] = assay: Induction of cell cycle arrest in human Daoy cells assessed as S phase cells at 300 nM incubated for 48 hrs by flow cytometry analysis (reference value: 15.39 +/- 1.73%); type: functional
[9] = biological target: Bromodomain-containing protein 4 (Homo sapiens) (UniProt O60885); details: D425 Med, dose 300.0 nM; remark: listed apart in the source
[10] = biological target: Bromodomain-containing protein 4 (Homo sapiens) (UniProt O60885); details: D425 Med, dose 300.0 nM; remark: listed apart in the source
[11] = biological target: Bromodomain-containing protein 4 (Homo sapiens) (UniProt O60885); details: D425 Med, dose 300.0 nM; remark: listed apart in the source
D425 Med [12] = assay: Antiproliferative activity in human D425 Med cells assessed as inhibition of cell growth at 300 nM by flow cytometry analysis; type: functional, cell-based
Summary of the method: (§2)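 ViaCount flow cytometric cell count. Cells seeded in medium, DMSO or drug added 24 h later, cultured a further 48 h. Cells then pelleted, washed, stained with Viacount reagent and counted on a Guava cytometer. Vehicle control DMSO.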

[13] = biological target: Bromodomain-containing protein 4 (Homo sapiens) (UniProt O60885); details: D425 Med, dose 300.0 nM; remark: listed apart in the source
D425 Med [14] = assay: Induction of cell cycle arrest in human D425 Med cells assessed as accumulation of cells at G1 phase at 300 nM incubated for 48 hrs by flow cytometry analysis (reference value: 33.715 +/- 0.495%); type: functional
[15] = biological target: Bromodomain-containing protein 4 (Homo sapiens) (UniProt O60885); details: Daoy, dose 100.0 nM, time 24-72 hrs, TDE = time-dependent effect
[16] = biological target: Bromodomain-containing protein 4 (Homo sapiens) (UniProt O60885); details: Daoy, dose 300.0 nM
Medulloblastoma cell = assay: Induction of cell cycle arrest in patient-derived Medulloblastoma cells assessed as accumulation of cells at G1 phase at 300 nM; type: functional, cell-based; details: Homo sapiens
[17] = biological target: Bromodomain-containing protein 4 (Homo sapiens) (UniProt O60885); details: D283 Med, time 24-48 hrs
Daoy [18] = assay: In vivo inhibition of BRD4 in athymic nude mouse xenografted with human Daoy cells assessed as reduction in SOX2 protein expression in tumor at 50 mg/kg, ip measured after 5 days by immunofluorescence analysis; type: functional, organism-based; details: time 5.0 day
Summary of the method: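 Tumors from Daoy flank xenografts in nude mice treated 50 mg/kg i.p. or DMSO vehicle for 5 days, then sacrificed. SOX2 protein detected by immunofluorescence on tumor sections.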

D283 Med [19] = assay: Induction of cell cycle arrest in human D283 Med cells assessed as accumulation of cells at G1 phase at 300 nM incubated for 48 hrs by flow cytometry analysis (reference value: 23.47 +/- 0.29%); type: functional
[20] = Toxicity in athymic nude mouse xenografted with human Daoy cells assessed as change in body weight at 50 mg/kg, ip administered 5 days a week for 4 weeks and measured after 20 days; type: organism-based; details: in vivo, 1152 h, time 48 day
Summary of the method: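 Daoy cells (1.0×10^7 in PBS) injected into the flank of athymic nude mice. Dosing began once tumors were palpable, at a mean of 52 days post inoculation. 50 mg/kg i.p. or DMSO vehicle given 5 days/week for 4 weeks, n=10, with tumors followed a further 20 days. Volume by caliper as π/6 × L × W × H. Body weight recorded 3 times weekly.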

[21] = biological target: Bromodomain-containing protein 4 (Homo sapiens) (UniProt O60885); details: D425 Med, dose 300.0 nM; remark: listed apart in the source
Daoy [22] = assay: Antitumor activity against human Daoy cells xenografted in athymic nude mice assessed as induction of senescence at 50 mg/kg, ip measured after 5 days by beta-galactosidase staining based analysis; type: functional, organism-based; details: time 5.0 day
Summary of the method: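 Daoy cells (1.0×10^7 in PBS) injected into the flank of athymic nude mice. Once tumors were palpable, drug given 50 mg/kg i.p. with DMSO as vehicle control. Animals were sacrificed after a 5-day treatment. Tumors were assessed by Ki67 IHC and by senescence-associated β-galactosidase staining.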

D283 Med [23] = assay: Suppression of human D283 Med cells self-renewal cultured in serum free condition assessed as reduction in formation of new neurosphere at 300 nM; type: functional, cell-based
Summary of the method: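 Cells grown as neurospheres in serum-free medium for 48 h, dissociated, and seeded in a limiting dilution from 1000 to 1 cell/well, with 300 nM drug or DMSO. After 7 days in serum-free culture, neurospheres per well counted and plotted against cells seeded.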

Daoy [24] = assay: Induction of senescence in human Daoy cells assessed as increase in beta-galactosidase level at 75 to 300 nM measured after 7 days by staining based analysis; type: functional, cell-based; details: dose 75-300 nM, time 7.0 day
Summary of the method: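 Daoy cells treated with 75 or 300 nM drug or DMSO. Senescence-associated β-galactosidase staining performed after 7 days. Positive cells counted per high power field.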

D283 Med [25] = assay: Antiproliferative activity in human D283 Med cells assessed as inhibition of cell growth at 300 nM by flow cytometry analysis; type: functional, cell-based; summary of the method: as §2
Daoy [26] = assay: Induction of senescence in human Daoy cells assessed as increase in p21 mRNA expression at 300 nM by RT-qPCR analysis; type: functional, cell-based; summary of the method: as §1

Cc1sc2c(c1C)C(c1ccc(Cl)cc1)=N[C@@H](CC(=O)OC(C)(C)C)c1nnc(C)n1-2
Activity (Daoy [1]): Active | inhibition (D283 Med [2]): Active | Activity (D458 Med [3]): 46.86% | Activity (D425 Med [4]): 31% | Activity (D458 Med [5]): 26.58% | Activity (Daoy [6]): Dose-Dependent Effect | inhibition [7]: Active | Activity (Daoy [8]): 3.736% | inhibition [9]: Active | inhibition [10]: Active | inhibition [11]: Active | Activity (D425 Med [12]): Active | inhibition [13]: Active | Activity (D425 Med [14]): 39.393% | inhibition [15]: Tde | inhibition [16]: Active | Activity (Medulloblastoma cell): Active | inhibition [17]: Active | inhibition (Daoy [18]): Active | Activity (D283 Med [19]): 30.373% | Activity [20]: Non-Toxic | inhibition [21]: Active | Activity (Daoy [22]): Active | Activity (D283 Med [23]): Active | Activity (Daoy [24]): Active | Activity (D283 Med [25]): Active | Activity (Daoy [26]): Active
